Active and inactive are the calls of the source.
Assays:
Oryctolagus cuniculus [1] = organism: Oryctolagus cuniculus; assay: Concentration which increased contractility by 20% in rabbit; Negative inotropic effect observed; format: functional, organism-based
In short: (§1)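 Langendorff-perfused rabbit heart, 45 min equilibration, then five cumulative concentrations with 15 min exposure each. Contractility read as dP/dt; the nanomolar concentration raising it by 20% was derived from the concentration–response curve. Repeated-measures ANOVA, mean change from control ± SEM.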

[2] = system: Sodium channel protein type 5 subunit alpha (Cavia porcellus); assay: Inactivation process of guinea pig cardiac Na channels expressed in xenopus oocytes was determined by measuring increase in current integral in presence of compound versus control at 10 uM; details: oocyte
Oryctolagus cuniculus [3] = organism: Oryctolagus cuniculus; assay: Antiarrhythmic activity was determined by measuring the concentration that produced a 20 ms increase in ERP; no effect at </= 3; format: functional, organism-based; details: Heart
In short: (§2)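 Langendorff-perfused rabbit heart, equilibrated 45 min before control. ERP measured after 15 min exposure to each of five cumulative concentrations: single premature stimulus scanning diastole at twice threshold. Concentration giving a 20 ms ERP increase taken from the concentration–response curve; repeated-measures ANOVA, mean change ± SEM.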

[4] = Inactivation processes of human heart Na channel expressed in Xenopus oocytes as increase in current at 10 uM; format: functional, Oocyte
In short: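 Oocytes injected with cRNA transcribed from human cardiac Na channel (HH1) cDNA. Two-microelectrode voltage clamp at 21–23 °C, perfusion buffer with Na raised to 140 mM. Current integrated at −20 mV after the capacity transient settled. Single 10 μM exposure per oocyte; percent change in integral versus control, ± SEM.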

[5] = Effective concentration against Xenopus oocytes expressing human heart Na channel; format: functional, cell-based; details: oocyte
In short: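 HH1 human cardiac Na channel cRNA in oocytes; perfusate Na 140 mM, 21–23 °C, integral taken at −20 mV. At least three concentrations, n ≥ 3 each, single concentration per oocyte. Pooled data gave the EC50 (nM producing 50% integral increase) by linear regression over the lower, non-blocking range.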

Oryctolagus cuniculus [6] = organism: Oryctolagus cuniculus; assay: Antiarrhythmic activity was determined by measuring the concentration that produced a 20 ms increase in ERP; format: functional, Heart; in short: as §2
Oryctolagus cuniculus [7] = organism: Oryctolagus cuniculus; assay: Concentration which increased contractility by 20% in rabbit; format: functional; in short: as §1
[8] = Effective concentration against Xenopus oocytes expressing guinea pig heart Na channel; format: functional, cell-based, Cavia porcellus; details: oocyte
In short: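 Guinea pig heart RNA in Xenopus oocytes, voltage clamp at 21–23 °C, integral taken at −10 mV. Three or more concentrations, n ≥ 3 each, one per oocyte. Pooled percent-change data plotted semilogarithmically; EC50 (nM giving 50% integral increase) obtained by linear regression over the range lacking significant current block.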

Oryctolagus cuniculus [9] = organism: Oryctolagus cuniculus; assay: Concentration which increased contractility by 20% in rabbit; no effect at </=3 uM; format: functional, organism-based; in short: as §1
Oryctolagus cuniculus [10] = organism: Oryctolagus cuniculus; assay: Concentration which increased contractility by 20% in rabbit; no effect; format: functional, organism-based; in short: as §1
Cavia porcellus = organism: Cavia porcellus; assay: Effect on inactivation processes of guinea pig cardiac Na channels expressed in Xenopus oocytes was determined by measuring the increase in current integral in the presence of compound Vs control at 10 uM; format: functional
In short: (§3)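 Guinea pig heart RNA injected into defolliculated stage V–VI Xenopus oocytes; two-microelectrode voltage clamp at 21–23 °C with standard HEPES buffer perfusion, pH 7.5. Current integrated at the I–V peak (−10 mV) after the capacity transient settled. One test concentration (10 μM) per oocyte; percent change in integral calculated against that oocyte's control, reported ± SEM.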

Oocyte = assay: Inactivation of guinea pig cardiac Na channel expressed in Xenopus oocytes as increased current at 10 uM; insoluble; format: functional, cell-based; details: Cavia porcellus; in short: as §3

Compound | Change [2] [%] | Change [4] [%] | EC50 [5] [nM] | EC20 (Oryctolagus cuniculus [6]) [nM] | dP/dt (Oryctolagus cuniculus [7]) [nM] | EC50 [8] [nM] | other results
O[C@H](CN1CCN(C(c2ccccc2)c2ccccc2)CC1)Cn1cnc2c(-n3cccc3)ncnc21 | 21 |  |  |  |  |  | dP/dt (Oryctolagus cuniculus [1]): inactive; EC20 (Oryctolagus cuniculus [3]): inactive
O[C@@H](CN1CCN(C(c2ccccc2)c2ccccc2)CC1)Cn1cnc(-c2ccccc2)c2ncnc1-2 | 378 | 201 | 1600 | 141 | 434 | 160 | 
OC(CN1CCN(C(c2ccccc2)c2ccccc2)CC1)Cn1cnc2c(-n3ccnc3)ncnc21 (stereo unspecified) | 680 |  |  | 27 | 46 | 630 | 
O[C@@H](CN1CCN(C(c2ccccc2)c2ccccc2)CC1)Cn1cnc(-n2cccc2)c2ncnc1-2 | 711 | 540 | 290 | 43 | 377 | 85 | 
Cc1cnn(-c2ncnc3c2ncn3CC(O)CN2CCN(C(c3ccccc3)c3ccccc3)CC2)c1 (stereo unspecified) | 868 |  |  | 216 | 300 | 585 | 
OC(CN1CCN(C(c2ccccc2)c2ccccc2)CC1)Cn1cnc2cncnc21 (stereo unspecified) | 288 |  |  | 95 | 110 | 796 | 
N#Cc1cc2c(OCC(O)CN3CCN(C(c4ccccc4)c4ccccc4)CC3)cccc2[nH]1 (stereo unspecified) | 239 | 174 | 2310 | 430 |  | 1920 | dP/dt (Oryctolagus cuniculus [9]): inactive
N#Cc1ncnc2c1ncn2CC(O)CN1CCN(C(c2ccccc2)c2ccccc2)CC1 (stereo unspecified) | 1328 |  |  | 260 | 250 | 399 | 
O[C@@H](CN1CCN(C(c2ccccc2)c2ccccc2)CC1)Cn1cnc2c(-c3ccccc3)ncnc21 | 413 | 128 | 2000 | 425 |  | 526 | dP/dt (Oryctolagus cuniculus [10]): inactive
Nc1ncnc2c1ncn2CC(O)CN1CCN(C(c2ccccc2)c2ccccc2)CC1 (stereo unspecified) | 212 |  |  | 307 | 128 | 1410 | 
OC(CN1CCN(C(c2ccccc2)c2ccccc2)CC1)Cn1cnc2c(-n3cccn3)ncnc21 (stereo unspecified) | 372 |  |  | 81 | 40 | 158 | 
OC(CN1CCN(C(c2ccccc2)c2ccccc2)CC1)Cn1cnc2c(-n3cncn3)ncnc21 (stereo unspecified) | 1664 |  |  | 57 | 60 | 204 | 
Cc1cn(-c2ncnc3c2ncn3CC(O)CN2CCN(C(c3ccccc3)c3ccccc3)CC2)cn1 (stereo unspecified) | 126 |  |  |  |  | > 3000 | EC20 (Oryctolagus cuniculus [3]): inactive
OC(CN1CCN(C(c2ccccc2)c2ccccc2)CC1)Cn1cnc2c(-c3ccc4ccccc4c3)ncnc21 (stereo unspecified) |  |  |  |  |  |  | Change (Cavia porcellus): -66%
O[C@@H](CN1CCN(C(c2ccccc2)c2ccccc2)CC1)Cn1cnc2c(-n3cccn3)ncnc21 | 1226 | 540 | 900 | 18 | 40 | 99 | 
OC(CN1CCN(C(c2ccc(Cl)cc2)c2ccc(Cl)cc2)CC1)Cn1cnc2c(-n3cccc3)ncnc21 (stereo unspecified) |  |  |  |  |  |  | Change (Oocyte): Insoluble

— ChEMBL document CHEMBL1128429, “Synthesis and structure-activity relationships of 6-heterocyclic-substituted purines as inactivation modifiers of cardiac sodium channels” (J Med Chem, 1995)
